According to ChEMBL document CHEMBL3351726 (J Med Chem, 2014):
Active and inactive are the calls of the source. The calls are words filed in the database; no cut-off is given here. Residues, ends and D or L forms follow the SMILES beside them.

Experiments:
[1] = Retention time of the compound measured over 30 mins at flow rate of 1 mL/min by HPLC; assay type: physicochemical; settings: 0.5 h
How it was run: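 Reversed-phase analytical HPLC or LC−MS on a SymmetryShield RP18 column (5 μm, 4.6 × 150 mm). Gradient 10−60% B over 30 min at 1 mL/min; A = 0.1% TFA in water, B = 0.1% TFA in acetonitrile.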

HEK293 = experiment: Selectivity ratio of IC50 for rat Nav1.2 expressed in HEK-293 cells to IC50 for human Nav1.7 expressed in HEK-293 cells; assay type: cell-based
[2] = biological target: T1, Sodium channel protein type 9 subunit alpha (Homo sapiens, UniProt Q15858); experiment: Inhibition of human Nav1.7 expressed in HEK-293 cells assessed as time for channel-mediated current inhibition at 2 nM by time-course experiment; assay type: cell-based; settings: HEK293
How it was run: (§1)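 HEK-293 cells on poly-D-lysine-coated dishes in DMEM at 37 °C, 5% CO2; recorded 12−48 h after plating. Whole-cell voltage-clamp sodium currents under continuous perfusion with extracellular solution. Compounds applied via a gravity-driven superfusion pipette array with its outlet about 100 μm from the cell.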
Target sequence in this assay (Q15858 whole entry, looked up, the tested form may be a part): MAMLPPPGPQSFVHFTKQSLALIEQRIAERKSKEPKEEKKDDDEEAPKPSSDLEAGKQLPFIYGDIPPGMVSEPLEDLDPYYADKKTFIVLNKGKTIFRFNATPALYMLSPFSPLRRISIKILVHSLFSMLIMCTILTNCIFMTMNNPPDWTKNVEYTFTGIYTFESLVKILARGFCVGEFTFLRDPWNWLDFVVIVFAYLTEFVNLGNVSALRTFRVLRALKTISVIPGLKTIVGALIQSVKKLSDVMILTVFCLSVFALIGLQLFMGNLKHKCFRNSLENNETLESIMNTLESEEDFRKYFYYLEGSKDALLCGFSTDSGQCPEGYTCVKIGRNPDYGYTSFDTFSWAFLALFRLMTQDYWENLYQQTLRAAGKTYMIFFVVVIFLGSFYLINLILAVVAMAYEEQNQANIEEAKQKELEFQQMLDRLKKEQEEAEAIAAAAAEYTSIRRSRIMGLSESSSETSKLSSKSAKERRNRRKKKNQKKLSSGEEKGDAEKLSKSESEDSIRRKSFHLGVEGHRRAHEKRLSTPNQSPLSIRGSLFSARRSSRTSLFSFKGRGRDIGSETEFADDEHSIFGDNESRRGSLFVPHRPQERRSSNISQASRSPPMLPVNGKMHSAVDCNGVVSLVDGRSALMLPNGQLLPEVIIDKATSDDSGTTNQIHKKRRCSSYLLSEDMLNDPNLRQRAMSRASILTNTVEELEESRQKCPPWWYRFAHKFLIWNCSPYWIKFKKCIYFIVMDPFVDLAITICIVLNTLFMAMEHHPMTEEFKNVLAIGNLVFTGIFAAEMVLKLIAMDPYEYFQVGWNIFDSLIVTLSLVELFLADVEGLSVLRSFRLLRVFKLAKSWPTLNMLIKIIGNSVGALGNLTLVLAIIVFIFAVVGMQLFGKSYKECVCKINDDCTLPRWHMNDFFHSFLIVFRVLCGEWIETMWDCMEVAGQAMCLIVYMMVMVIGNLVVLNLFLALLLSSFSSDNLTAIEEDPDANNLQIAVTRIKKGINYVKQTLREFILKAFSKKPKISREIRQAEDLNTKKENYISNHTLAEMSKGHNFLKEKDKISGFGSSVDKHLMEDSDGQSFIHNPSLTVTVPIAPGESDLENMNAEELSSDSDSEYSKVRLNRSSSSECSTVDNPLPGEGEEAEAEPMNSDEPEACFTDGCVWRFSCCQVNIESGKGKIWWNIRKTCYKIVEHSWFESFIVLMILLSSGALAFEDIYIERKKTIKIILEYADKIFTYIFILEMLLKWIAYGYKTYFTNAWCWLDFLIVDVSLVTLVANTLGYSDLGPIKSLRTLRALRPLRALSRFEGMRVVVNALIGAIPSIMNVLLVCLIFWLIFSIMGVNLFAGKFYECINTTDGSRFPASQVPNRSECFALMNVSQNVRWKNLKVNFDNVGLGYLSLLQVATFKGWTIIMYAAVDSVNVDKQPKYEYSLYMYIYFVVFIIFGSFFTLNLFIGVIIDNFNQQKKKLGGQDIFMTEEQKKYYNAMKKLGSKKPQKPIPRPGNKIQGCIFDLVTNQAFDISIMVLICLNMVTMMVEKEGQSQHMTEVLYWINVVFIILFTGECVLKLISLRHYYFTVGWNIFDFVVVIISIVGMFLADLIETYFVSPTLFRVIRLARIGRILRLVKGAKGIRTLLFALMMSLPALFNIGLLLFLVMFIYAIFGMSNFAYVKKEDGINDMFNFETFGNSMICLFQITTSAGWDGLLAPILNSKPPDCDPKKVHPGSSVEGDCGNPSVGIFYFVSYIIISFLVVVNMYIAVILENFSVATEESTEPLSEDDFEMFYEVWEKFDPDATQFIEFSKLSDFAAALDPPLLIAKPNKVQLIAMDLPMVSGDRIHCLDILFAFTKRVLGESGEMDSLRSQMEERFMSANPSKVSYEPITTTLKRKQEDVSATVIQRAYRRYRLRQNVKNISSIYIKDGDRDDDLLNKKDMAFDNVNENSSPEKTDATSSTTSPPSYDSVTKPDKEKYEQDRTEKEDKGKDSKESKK

[3] = Retention time of the compound measured over 15 mins at flow rate of 1 mL/min by HPLC
[4] = Retention time of the compound measured over 6 mins at flow rate of 0.5 mL/min by HPLC; assay type: physicochemical; settings: 0.1 h
[5] = biological target: T1, Sodium channel protein type 9 subunit alpha; experiment: Inhibition of human Nav1.7 expressed in HEK-293 cells at -130 to -110 mV holding potential by whole-cell voltage clamp analysis; assay type: cell-based, HEK293
Target sequence in this assay (Q15858 whole entry, the tested form may be a part): as the sequence (Q15858 whole entry, looked up, the tested form may be a part) above

[6] = biological target: T1, Sodium channel protein type 9 subunit alpha; experiment: Inhibition of human Nav1.7 expressed in HEK-293 cells assessed as inhibition of channel-mediated current at 1 nM by time-course experiment; assay type: cell-based; settings: HEK293; how it was run: as §1
Target sequence in this assay (Q15858 whole entry, looked up, the tested form may be a part): as above

[7] = biological target: T1, Sodium channel protein type 9 subunit alpha; experiment: Inhibition of human Nav1.7 expressed in HEK-293 cells assessed as inhibition of channel-mediated current at 1 nM followed by wash-out and compound treatment at 0.1 nM by time-course experiment relative to initial peak amplitude; assay type: cell-based; settings: HEK293; how it was run: as §1
Target sequence in this assay (Q15858 whole entry, looked up, the tested form may be a part): as above

SMILES	Retention_time [1]	Ratio IC50 (HEK293)	TIME [2]	Retention_time [3]	Retention_time [4]	IC50 [5]	inhibition [6]	inhibition [7]
CSCC[C@@H]1NC(=O)CNC(=O)[C@H](CCC(=O)O)NC(=O)[C@@H]2CSSC[C@H](NC(=O)[C@@H](N)Cc3ccc(O)cc3)C(=O)N[C@@H](CCC(N)=O)C(=O)N[C@@H](CCCCN)C(=O)N[C@@H](Cc3c[nH]c4ccccc34)C(=O)N[C@@H](CCSC)C(=O)N[C@@H](Cc3c[nH]c4ccccc34)C(=O)N[C@@H]([C@@H](C)O)C(=O)N[C@H]3CSSC[C@H](NC(=O)[C@H](C(C)C)NC1=O)C(=O)N[C@@H](CCCNC(=N)N)C(=O)N[C@@H](CC(C)C)C(=O)N[C@@H](Cc1c[nH]c4ccccc14)C(=O)N[C@H](C(=O)N[C@@H](CCCCN)C(=O)N[C@@H](CCCCN)C(=O)N[C@@H](CCCCN)C(=O)N[C@@H](CC(C)C)C(=O)N[C@@H](Cc1c[nH]c4ccccc14)C(=O)O)CSSC[C@H](NC(=O)[C@H](CCCCN)NC(=O)[C@H](CCCNC(=N)N)NC(=O)[C@H](C)NC(=O)[C@H](CO)NC(=O)[C@H](CC(=O)O)NC3=O)C(=O)N2	14.54 min	40	0.0606 h	9.29 min				
CNC(=O)[C@H](Cc1c[nH]c2ccccc12)NC(=O)[C@H](CC(C)C)NC(=O)[C@H](CCCCN)NC(=O)[C@H](CCCCN)NC(=O)[C@H](CCCCN)NC(=O)[C@@H]1CSSC[C@@H]2NC(=O)[C@H](CCCCN)NC(=O)[C@H](CCCNC(=N)N)NC(=O)[C@H](CCC(=O)O)NC(=O)[C@H](CO)NC(=O)[C@H](CC(=O)O)NC(=O)[C@@H]3CSSC[C@H](NC(=O)[C@H](C(C)C)NC(=O)[C@H](CCSC)NC(=O)CNC(=O)[C@H](CCC(=O)O)NC(=O)[C@H](CSSC[C@H](NC(=O)[C@@H](N)Cc4ccc(O)cc4)C(=O)N[C@@H](CCC(N)=O)C(=O)N[C@@H](CCCCN)C(=O)N[C@@H](Cc4c[nH]c5ccccc45)C(=O)N[C@@H](CCSC)C(=O)N[C@@H](Cc4c[nH]c5ccccc45)C(=O)N[C@@H]([C@@H](C)O)C(=O)N3)NC2=O)C(=O)N[C@@H](CCCNC(=N)N)C(=O)N[C@@H](CC(C)C)C(=O)N[C@@H](Cc2c[nH]c3ccccc23)C(=O)N1	12.44 min	83			2.52 min	0.042 nM	Active	80%
COC(=O)[C@H](Cc1c[nH]c2ccccc12)NC(=O)[C@H](CC(C)C)NC(=O)[C@H](CCCCN)NC(=O)[C@H](CCCCN)NC(=O)[C@H](CCCCN)NC(=O)[C@@H]1CSSC[C@@H]2NC(=O)[C@H](CCCCN)NC(=O)[C@H](CCCNC(=N)N)NC(=O)[C@H](CCC(=O)O)NC(=O)[C@H](CO)NC(=O)[C@H](CC(=O)O)NC(=O)[C@@H]3CSSC[C@H](NC(=O)[C@H](C(C)C)NC(=O)[C@H](CCSC)NC(=O)CNC(=O)[C@H](CCC(=O)O)NC(=O)[C@H](CSSC[C@H](NC(=O)[C@@H](N)Cc4ccc(O)cc4)C(=O)N[C@@H](CCC(N)=O)C(=O)N[C@@H](CCCCN)C(=O)N[C@@H](Cc4c[nH]c5ccccc45)C(=O)N[C@@H](CCSC)C(=O)N[C@@H](Cc4c[nH]c5ccccc45)C(=O)N[C@@H]([C@@H](C)O)C(=O)N3)NC2=O)C(=O)N[C@@H](CCCNC(=N)N)C(=O)N[C@@H](CC(C)C)C(=O)N[C@@H](Cc2c[nH]c3ccccc23)C(=O)N1	13.17 min	5			2.93 min	0.6 nM		
CSCC[C@@H]1NC(=O)CNC(=O)[C@H](CCC(=O)O)NC(=O)[C@@H]2CSSC[C@H](NC(=O)[C@@H](N)Cc3ccc(O)cc3)C(=O)N[C@@H](CCC(N)=O)C(=O)N[C@@H](CCCCN)C(=O)N[C@@H](Cc3c[nH]c4ccccc34)C(=O)N[C@@H](CCSC)C(=O)N[C@@H](Cc3c[nH]c4ccccc34)C(=O)N[C@@H]([C@@H](C)O)C(=O)N[C@H]3CSSC[C@H](NC(=O)[C@H](C(C)C)NC1=O)C(=O)N[C@@H](CCCNC(=N)N)C(=O)N[C@@H](CC(C)C)C(=O)N[C@@H](Cc1c[nH]c4ccccc14)C(=O)N[C@H](C(=O)N[C@@H](CCCCN)C(=O)N[C@@H](CCCCN)C(=O)N[C@@H](CCCCN)C(=O)N[C@@H](CC(C)C)C(=O)N[C@@H](Cc1c[nH]c4ccccc14)C(=O)Nc1ccccc1)CSSC[C@H](NC(=O)[C@H](CCCCN)NC(=O)[C@H](CCCNC(=N)N)NC(=O)[C@H](CCC(=O)O)NC(=O)[C@H](CO)NC(=O)[C@H](CC(=O)O)NC3=O)C(=O)N2	14.13 min	4			2.57 min	0.8 nM		
CC[C@H](C)[C@H](NC(=O)[C@@H](NC(=O)[C@H](CCCCN)NC(=O)[C@H](CCCCN)NC(=O)[C@H](CCCCN)NC(=O)[C@@H]1CSSC[C@@H]2NC(=O)[C@H](CCCCN)NC(=O)[C@H](CCCNC(=N)N)NC(=O)[C@H](C)NC(=O)[C@H](CO)NC(=O)[C@H](CC(=O)O)NC(=O)[C@@H]3CSSC[C@H](NC(=O)[C@H](C(C)C)NC(=O)[C@H](CC(C)C)NC(=O)CNC(=O)[C@H](CCC(=O)O)NC(=O)[C@H](CSSC[C@H](NC(=O)[C@@H](N)Cc4ccc(O)cc4)C(=O)N[C@@H](CCC(N)=O)C(=O)N[C@@H](CCCCN)C(=O)N[C@@H](Cc4c[nH]c5ccccc45)C(=O)N[C@@H](CCSC)C(=O)N[C@@H](Cc4c[nH]c5ccccc45)C(=O)N[C@@H]([C@@H](C)O)C(=O)N3)NC2=O)C(=O)N[C@@H](CCCNC(=N)N)C(=O)N[C@@H](CC(C)C)C(=O)N[C@@H](Cc2c[nH]c3ccccc23)C(=O)N1)C(C)C)C(=O)O (HELM PEPTIDE1{Y.C.Q.K.W.M.W.T.C.D.S.A.R.K.C.C.E.G.L.V.C.R.L.W.C.K.K.K.V.I}$PEPTIDE1,PEPTIDE1,2:R3-16:R3|PEPTIDE1,PEPTIDE1,9:R3-21:R3|PEPTIDE1,PEPTIDE1,15:R3-25:R3$$$V2.0)	14.79 min			9 min		4 nM		
[H][C@]12CSSC[C@@H](C(=O)N[C@@H](CCCCN)C(=O)N[C@@H](CCCCN)C(=O)N[C@@H](CC(C)C)C(=O)N[C@@H](Cc3c[nH]c4ccccc34)C(=O)O)NC(=O)[C@H](Cc3c[nH]c4ccccc34)NC(=O)[C@H](CC(C)C)NC(=O)[C@H](CCCNC(=N)N)NC(=O)[C@]3([H])CSSC[C@]([H])(NC(=O)[C@]([H])([C@@H](C)O)NC(=O)[C@H](Cc4c[nH]c5ccccc45)NC(=O)[C@H](CCSC)NC(=O)[C@H](Cc4c[nH]c5ccccc45)NC(=O)[C@H](CCCCN)NC(=O)[C@H](CCC(N)=O)NC(=O)[C@@H](NC(=O)[C@@H](N)Cc4ccc(O)cc4)CSSC[C@]([H])(NC1=O)C(=O)N[C@@H](CCC(=O)O)C(=O)NCC(=O)N[C@@H](CC(C)C)C(=O)N[C@@H](C(C)C)C(=O)N3)C(=O)N[C@@H](CC(=O)O)C(=O)N[C@@H](CO)C(=O)N[C@@H](C)C(=O)N[C@@H](CCCNC(=N)N)C(=O)N[C@@H](CCCCN)C(=O)N2 (HELM PEPTIDE1{Y.C.Q.K.W.M.W.T.C.D.S.A.R.K.C.C.E.G.L.V.C.R.L.W.C.K.K.L.W}$PEPTIDE1,PEPTIDE1,2:R3-16:R3|PEPTIDE1,PEPTIDE1,9:R3-21:R3|PEPTIDE1,PEPTIDE1,15:R3-25:R3$$$V2.0)	15.35 min	1		9.25 min		67 nM		
